# Results from different studies.
# Lines come from different studies, so protocols differ.
# Target: Calcium/calmodulin-dependent protein kinase kinase 1 (CAMKK1, Homo sapiens, UniProt Q8N5S9)
SMILES,observed,technique,concentration,remaining binding [%]
CN(C)c1nccc(-c2cnc3ncccn23)n1,binding,,1 µM,100
O=C(NCCCN1CCOCC1)c1ccc(Nc2nccc(-c3cc4ccccc4s3)n2)cc1,binding,competition with immobilised ligand,1 µM,80
O=C(Nc1c[nH]nc1C(=O)NC1CCNCC1)c1cc(F)cc(F)c1,binding,competition with immobilised ligand,1 µM,90
FC(F)(F)Oc1cccc(-c2cnc3ccc(-c4ccncc4)nn23)c1,cell-free assay,competition with immobilised ligand,5 µM,43
CNC(=O)c1ccc(Nc2ncc(C(F)(F)F)c(NCc3nccnc3N(C)S(C)(=O)=O)n2)cc1,cell-free assay,competition with immobilised ligand,0.1 µM,75
C[C@H]1CCN(c2nccc(-c3cnn4ncccc34)n2)C1,binding,,1 µM,91
Cc1noc([C@H]2C[C@@H](c3ccc(C(F)(F)F)cc3)CN(C(=O)N3CCS(=O)(=O)C3)C2)n1,cell-free assay,competition with immobilised ligand,1 µM,100
CN(CCCC(F)(F)F)c1nccc(-c2cnn3ncccc23)n1,binding,,1 µM,100
COc1ncc2cc3ccccc3nc2c1C#N,cell-free assay,competition with immobilised ligand,5 µM,87
c1cnn2ncc(-c3ccnc(N4CCC45COC5)n3)c2c1,binding,,1 µM,97
Cc1nc(C2CCN(C(=O)c3ccc(OC(F)(F)F)cc3N)CC2)c2ncc(N3CCN(C)CC3)cc2n1,cell-free assay,competition with immobilised ligand,1 µM,100
O=C(NCCCN1CCOCC1)c1ccc(Nc2ncc(Cl)c(-c3ccc(Cl)s3)n2)cc1,binding,competition with immobilised ligand,1 µM,73
CC(=O)Nc1c(C(C)=O)c(=O)n(C)c2nc(-c3ccc(Cl)cc3Cl)c(-c3ccc(Cl)cc3)cc12,cell-free assay,competition with immobilised ligand,1 µM,100
F[C@@H]1CCN(c2nccc(-c3cnn4ncccc34)n2)C1,binding,,1 µM,100
O=C(c1ccc(Nc2ncc(Cl)c(-c3ccc(Cl)s3)n2)cc1)N1CCC(N2CCCC2)CC1,binding,competition with immobilised ligand,1 µM,86
O=C(Nc1cccnn1)N1CC(C/C=C/c2cncc(Oc3ccc(C(F)(F)F)cn3)n2)C1,cell-free assay,competition with immobilised ligand,1 µM,100
CNC(=O)[C@@H]1CC[C@@H](n2c(-c3ccc4cnccc4c3)nc3ccc(C(=O)NCc4cccc(C(N)=O)c4)cc32)C1,binding,competition with immobilised ligand,1 µM,94
Cc1cnn2ncc(-c3ccnc(N(C)C)n3)c2c1,binding,,1 µM,84
CNCc1ccccc1-c1csc([C@@H](C)Nc2nc(C)nc3cc(OC)c(OC)cc23)c1,cell-free assay,competition with immobilised ligand,1 µM,100
COc1cnc(Nc2cccc(S(N)(=O)=O)c2)nc1N1CCN(c2ccccc2)C(=O)C1,binding,competition with immobilised ligand,1 µM,100
Nc1ncc2c(n1)-c1c([nH]c3ccc(C#CC4CC4)cc13)CCCC2,binding,competition with immobilised ligand,1 µM,98
N[C@@H]1CCN(c2nccc(-c3cnn4ncccc34)n2)C1,binding,,1 µM,100
